Test results: ChEMBL document CHEMBL4257585, “Structure-Activity Relationships of Photoswitchable Diarylethene-Based β-Hairpin Peptides as Membranolytic Antimicrobial and Anticancer Agents” (J Med Chem, 2018)
pIC50: −log10 of the molar value. Converted amounts (≈) assume the structure as drawn.

Key:
[1] = tested on: Bacillus subtilis; assay: Antimicrobial activity against Bacillus subtilis DSM 347 after 22 hrs by resazurin dye based spectrophotometry; format: functional; conditions: DSM 347, 22 h
Outline: (§1)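 2-fold broth microdilution in Mueller–Hinton medium; peptide stocks 1024 μg/mL in 50% ethanol. Exponential-phase cultures diluted to OD550 0.2, then 1:100 (B. subtilis) or 1:1000 (E. coli), giving 5 × 10^5 CFU/mL per well. Incubated 22 h, 37 °C, static; then resazurin (0.2 mg/mL solution) added for 2 h at 37 °C, read visually and spectrophotometrically. Tested in both photoforms.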

[2] = tested on: Escherichia coli; assay: Antimicrobial activity against Escherichia coli DSM 1103 after 22 hrs by resazurin dye based spectrophotometry; format: functional; conditions: DSM 1103, 22 h; outline: as §1
[3] = tested on: HeLa; assay: Cytotoxicity against human HeLa cells assessed as reduction in cell viability after 24 hrs by MTT assay; format: functional, cell-based
Outline: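 HeLa cells seeded at about 5 × 10^4 cells/mL in DMEM with 10% FBS, 2 mM glutamine, gentamicin; 24 h adaptation (37 °C, 5% CO2), then 24 h peptide exposure. MTT 4 h, formazan in DMSO read at 570 nm. 2-fold series 256–0.5 (open) or 512–1 μg/mL (closed), four repetitions; IC50 extrapolated from killing curves. Closed form handled in dim light.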

[4] = Hemolytic activity against human RBC assessed as hemolysis after 30 mins by colorimetric method; format: ADME, cell-based, Erythrocyte; conditions: human red blood cells (erythrocytes)
Outline: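 Human erythrocytes washed twice in isotonic 172 mM Tris-HCl, pH 7.6; peptides dissolved in DMSO, diluted in buffer, two independent 10-step 2-fold series from 256 or 192 μg/mL. HC50 extrapolated as 50% hemolysis concentration.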

[5] = Therapeutic index, ratio of HC50 for human RBC to MIC for Escherichia coli DSM 1103; format: toxicity; conditions: human red blood cells versus Escherichia coli DSM 1103
Outline: (§2)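 Ratio of HC50 (RBC) to HeLa IC50 or to MIC against B. subtilis or E. coli; values measured in mg/mL and recalculated to μM, 2-fold dilution without curve fitting, accuracy within a factor of 2.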

[6] = Therapeutic index, ratio of HC50 for human RBC to MIC for Bacillus subtilis DSM 347; format: toxicity; conditions: human red blood cells versus Bacillus subtilis DSM 347; outline: as §2
[7] = Selective ratio of HC50 for human RBC to IC50 for human HeLa cells; format: toxicity; conditions: human red blood cells versus HeLa cells; outline: as §2

| Structure (SMILES) | MIC [1] [µM] | MIC [2] [µM] | pIC50 [3] | HC50 at 0.5 h [4] [µM] | selectivity ratio [5] | selectivity ratio [6] | selectivity ratio [7] |
| --- | --- | --- | --- | --- | --- | --- | --- |
| CC(C)NC(=O)C[C@@H]1NC(=O)C2=CC3=C4CCCC4=C4C=C(S[C@]4(C)[C@@]3(C)S2)C(=O)[C@H]2CCCN2C(=O)[C@H](C(C)C)NC(=O)[C@H](CCCN)NC(=O)[C@H](C(C)C)NC(=O)[C@@H]2CCCN2C(=O)[C@@H](Cc2ccccc2)NC(=O)[C@H](C(C)C)NC(=O)[C@H](CCCN)NC1=O | 49 (≈ 64.2 µg/mL) | 196 (≈ 257 µg/mL) | 3.71 | 391 | 2 | 7.8 | 2 |
| CC(C)C[C@@H]1NC(=O)[C@H](CCCNC(=N)N)NC(=O)[C@H](C(C)C)NC(=O)C2=CC3=C4CCCC4=C4C=C(S[C@]4(C)[C@@]3(C)S2)C(=O)[C@H]2CCCN2C(=O)[C@H](CC(C)C)NC(=O)[C@H](CCCNC(=N)N)NC(=O)[C@H](C(C)C)NC(=O)[C@@H]2CCCN2C(=O)[C@@H](Cc2ccccc2)NC1=O | 6 (≈ 8.19 µg/mL) | 94 (≈ 128 µg/mL) | 4.46 | 10 | 0.1 | 1.7 | 0.3 |
| Cc1sc2cc1C1=C(CCC1)c1cc(sc1C)C(=O)[C@H]1CCCN1C(=O)[C@H](C)NC(=O)[C@H](CCCN)NC(=O)[C@H](C(C)C)NC(=O)[C@@H]1CCCN1C(=O)[C@@H](Cc1ccccc1)NC(=O)[C@H](CC(C)C)NC(=O)[C@H](CCCN)NC(=O)[C@H](C)NC2=O | 7 (≈ 8.47 µg/mL) | 106 (≈ 128 µg/mL) | 4.40 | 87 | 0.8 | 12.4 | 2.2 |
| C[C@@H](O)[C@@H]1NC(=O)[C@H](C23CC4CC(CC(C4)C2)C3)NC(=O)[C@H](CCCN)NC(=O)[C@@H]2CCCN2C(=O)[C@@H](Cc2ccccc2)NC(=O)[C@H](CCCN)NC(=O)[C@H](C23CC4CC(CC(C4)C2)C3)NC(=O)[C@H](CCCN)NC(=O)C2=CC3=C4CCCC4=C4C=C(S[C@]4(C)[C@@]3(C)S2)C(=O)[C@H]2CCCN2C1=O | 2 (≈ 2.91 µg/mL) | 13 (≈ 18.9 µg/mL) | 4.96 | 13 | 0.1 | 6.5 | 1.2 |

Continued, in another order:

| MIC [1] [µM] | MIC [2] [µM] | Structure (SMILES) | pIC50 [3] | HC50 at 0.5 h [4] [µM] | selectivity ratio [5] | selectivity ratio [6] | selectivity ratio [7] |
| --- | --- | --- | --- | --- | --- | --- | --- |
| 13 (≈ 16.7 µg/mL) | 200 (≈ 257 µg/mL) | CC(C)[C@@H]1NC(=O)[C@H](CCCN)NC(=O)[C@H]([C@H](O)C(C)C)NC(=O)C2=CC3=C4CCCC4=C4C=C(S[C@]4(C)[C@@]3(C)S2)C(=O)[C@H]2CCCN2C(=O)[C@H](C(C)C)NC(=O)[C@H](CCCN)NC(=O)[C@H](C(C)C)NC(=O)[C@@H]2CCCN2C(=O)[C@@H](Cc2ccccc2)NC1=O | 3.52 | 351 | 1.8 | 27 | 1.2 |
| 13 (≈ 16.1 µg/mL) | 207 (≈ 256 µg/mL) | CC(C)C[C@@H]1NC(=O)[C@H](CCCN)NC(=O)[C@H](C(C)C)NC(=O)C2=CC3=C4CCCC4=C4C=C(S[C@]4(C)[C@@]3(C)S2)C(=O)[C@H]2CCCN2C(=O)[C@H](C)NC(=O)[C@H](CCCN)NC(=O)[C@H](C(C)C)NC(=O)[C@@H]2CCCN2C(=O)[C@@H](Cc2ccccc2)NC1=O | 4.41 | 45 | 0.2 | 3.5 | 1.2 |
| 3 (≈ 4.02 µg/mL) | 191 (≈ 256 µg/mL) | CC[C@H](C)[C@@H]1NC(=O)C2=CC3=C4CCCC4=C4C=C(S[C@]4(C)[C@@]3(C)S2)C(=O)[C@H]2CCCN2C(=O)[C@H]([C@@H](C)CC)NC(=O)[C@H](CCCN)NC(=O)[C@H](CC(C)C)NC(=O)[C@H](CC(C)C)N(C)C(=O)[C@@H](Cc2ccccc2)NC(=O)[C@H]([C@@H](C)CC)NC(=O)[C@H](CCCN)NC1=O | 4.60 | 27 | 0.1 | 9 | 1.1 |
